# Bioassay records from PubChem.
# MrgX1 allo act = human MrgX1 positive allosteric modulation, primary screen | hit rate 0.63% among 310,000 | B-score at 10 µM | Q96LB2 | AID 588675 | MrgX1-HEK293, Fluo-4 calcium flux, FDSS; stronger effect = higher value;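 active = plate-corrected calcium response at least 3 library SD above typical, normal starting fluorescence, not activating the receptor alone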;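 note: compound read alongside a low EC10 to EC30 dose of BAM8-22 agonist; peak minus trough fluorescence over baseline measured at the second addition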
# Target sequence (Q96LB2 whole entry, looked up): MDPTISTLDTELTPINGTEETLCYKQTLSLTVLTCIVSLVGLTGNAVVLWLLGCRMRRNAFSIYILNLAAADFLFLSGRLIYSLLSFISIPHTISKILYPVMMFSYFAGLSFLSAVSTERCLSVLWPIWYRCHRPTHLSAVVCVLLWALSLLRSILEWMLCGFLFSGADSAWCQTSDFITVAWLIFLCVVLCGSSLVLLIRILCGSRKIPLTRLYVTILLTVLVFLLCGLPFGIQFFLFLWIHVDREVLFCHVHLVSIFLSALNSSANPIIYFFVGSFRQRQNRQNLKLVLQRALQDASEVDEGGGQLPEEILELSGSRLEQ
# RGS4 pot = potentiators or activators of RGS4; AID 463111; B-score at 10 µM; hit rate 0.92% among 310,000; HEK293 M3R/inducible RGS4, carbachol calcium flux Fluo4; stronger effect = lower value;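 active = B-score of the integrated calcium signal more than 4 SD below the library mean, with starting fluorescence not abnormally high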;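 note: negative B-score means reduced calcium response which marks RGS4 activation or potentiation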
#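 System: HEK293 FlpIn-TREx cells, stable M3R, doxycycline-inducible RGS4. Timing: overnight RGS4 induction, 30 min dye load 37 °C, 20 min compound RT. Also added: carbachol, ECmax concentration. Measured by: Fluo4 fluorescence kinetic imaging of calcium. Evaluation: integrated calcium ratio converted to B score.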
# RGS4 inh = inhibitors of human RGS4; B-score at 10 µM; AID 463165; hit rate 0.45% among 310,000; P49798; HEK293 M3R/RGS4 inducible, Fluo-4 calcium flux; stronger effect = higher value; triggered by carbachol at its EC20;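 active = B-score, a plate-corrected calcium signal, over three deviations above library mean, with baseline fluorescence within five deviations of library mean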;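 note: RGS4 expression induced by doxycycline in cells with stable M3 receptor; B-score is computed from the integrated fluorescence ratio over baseline after carbachol; higher B-score means a larger calcium signal and so more RGS4 inhibition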
# MrgX1 antagonist = human MrgX1 receptor antagonism, primary screen; Q96LB2; MRGX1-HEK293 calcium flux, Fluo-4, BAM8-22 antagonism; stronger effect = lower value; B-score at 10 µM; hit rate 1.3% among 310,000;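 active = calcium-response B-score plate-corrected more than 3 library SD below zero, starting fluorescence within 5 deviations, no agonist response on first addition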;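 note: peak minus trough fluorescence over baseline after final BAM8-22 challenge near maximal dose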
# MrgX1 agonist = human MrgX1 receptor agonism, primary screen; Q96LB2; MrgX1-HEK293 cells, Fluo-4 calcium fluorescence, agonist mode; stronger effect = higher value; B-score at 10 µM; hit rate 0.44% among 310,000;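 active = calcium response B-score plate-corrected fluorescence ratio at least 3 library SD, with starting fluorescence B-score inside 5 SD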
#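 Material – MrgX1-expressing HEK293 cells · Input – 15,000 cells seeded per well · Dosing – compound as first of three additions · Times – overnight seeding, then 1 h dark dye loading · Measured by – kinetic Fluo-4 NW fluorescence of intracellular calcium · Read-out – B-scored fluorescence response ratio · Benchmarks – positive and negative control wells on each plate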
# RGS4 block valid = RGS4 inhibitor validation. hit rate 65% among 1,700. shares compounds with RGS4 inh. calcium response, % at 10 µM. HEK293 M3R/RGS4, carbachol calcium Fluo-4 fluorescence; carbachol added at its EC20; 0 = buffer wells, 100 = carbachol control;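 active = duplicate-averaged calcium response above the buffer-only control mean plus 5 SD of those controls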;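 note: integrated fluorescence ratio F max minus min over baseline F0; higher response in RGS4-induced cells means RGS4 inhibition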
# M3R Ca ctr = checks RGS4 inhibitor effects in non-induced HEK293 M3R cells; shares compounds with RGS4 inh; carbachol calcium Fluo-4; submaximal (EC20) carbachol stimulus; buffer wells 0%, carbachol control wells 100%; activity (percent), % at 10 µM; hit rate 20% among 1,900; AID 493000; call rule not given here;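 note: RGS4 induction absent so cells express M3R without RGS4; higher means more calcium signal and flags a non-specific hit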
# RGS4 inh ctr2 = signal in non-induced cells without carbachol, RGS4 inhibitor counter-screen; shares compounds with RGS4 inh; HEK293 M3R/RGS4 non-induced, Fluo-4 calcium, no carbachol; normalised: buffer wells 0%, carbachol wells 100%; calcium response (agonist-mode artifact), % at 10 µM; hit rate 22% among 1,900; AID 493001;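 active = duplicate-averaged calcium rise in uninduced cells above buffer wells' mean plus 5 SD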
# * marks the source's active call; other numbers are inactive results; i = inactive; / = no result given. Hits are enriched below; roughly 3.5% of the tested compounds scored in any of these assays.
SMILES,MrgX1 allo act,RGS4 pot,RGS4 inh,MrgX1 antagonist,MrgX1 agonist,RGS4 block valid,M3R Ca ctr,RGS4 inh ctr2
Cc1cccc(N(Cc2cc3ccc(C)cc3[nH]c2=O)C(=O)c2ccco2)c1,i,i,i,i,i,/,i,i
Cc1ccc(CN2CCN(/N=C/c3ccc(N(C)C)cc3)CC2)cc1,i,i,8.79*,i,i,i,i,i
O=C(/C=C/c1ccc(NC(=O)c2ccccc2-c2ccccc2C(=O)O)cc1)c1ccccc1,i,i,27.9*,i,i,60.5%*,i,13.0%*
Cc1[nH]n(-c2ncc(-c3ccc(Cl)cc3)s2)c(=O)c1C(c1ccc(Cl)cc1)C(C#N)C#N (centres undefined),i,i,18.5*,i,i,30.0%*,i,47.5%*
Cc1ccc2nc(-c3ccc(N)cc3)sc2c1,i,i,5.61*,i,i,16.0%*,i,i
NC(=O)C(=O)NN=C1C2CC3CC(C2)CC1C3,i,i,i,i,i,/,/,/
CC(=O)C1=C(C)OC(N)=C(C#N)C1c1cc2cccc(C)c2nc1Cl (centres undefined),i,i,6.84*,i,i,21.5%*,33.5%*,i
O=C(Oc1cccc2cccnc12)c1ccc(N2C(=O)C3C4CCC(C4)C3C2=O)cc1 (centres undefined),i,i,i,i,i,/,i,7.0%*
Cc1ccc2c(C(=O)CN3CCOCC3)c(C)[nH]c2c1,i,i,i,i,i,/,/,/
Cc1ccc(CC(=O)N2CCN(C(=O)C3CCCO3)CC2)cc1 (centres undefined),i,i,i,i,i,/,/,/
O=c1c(O)c(-c2ccc(O)c(O)c2)oc2cc(O)cc(O)c12,8.79*,i,5*,i,i,33.5%*,40.0%*,i
CCN(CC)c1ccc(C=Nc2ccccc2)c(O)c1,i,i,i,i,i,/,/,/
COc1ccc(CNC(=O)CCNS(=O)(=O)c2ccc(Cl)cc2)cc1,i,i,i,i,i,/,i,i
COC(=O)c1nn(C23CC4CC(CC(C4)C2)C3)c2c1C(=O)N(c1ccc(F)cc1)C2=O,i,i,i,i,i,i,i,i
O=C(NCc1ccco1)Nc1ccc2nsnc2c1,i,i,6.45*,i,i,i,i,i
COCc1nnc(NC(=O)CCc2ccccc2)s1,i,i,i,i,i,/,i,i
CCCCOc1ccc(/C=c2\sc3ncnn3c2=O)cc1,i,i,i,i,i,i,i,i
COc1cccc(NC(=O)N2CCCC2C(=O)NC23CC4CC(CC(C4)C2)C3)c1 (centres undefined),i,i,i,i,i,/,/,/
COCCn1cnc2c1c(=O)n(Cc1ccccc1C#N)c(=O)n2Cc1ccccc1,i,i,i,i,i,/,/,/
CC(/C=C/c1ccccc1)=N/NC(=O)CCC(=O)Nc1ccccc1C,i,i,i,i,i,/,/,/
Cc1cc2nc(CCN3CCOCC3)n(S(=O)(=O)c3ccc(C(C)(C)C)cc3)c2cc1C,i,i,i,i,i,/,/,/
CCOC(=O)C1=C(CSc2nc3c(cc2C#N)CN(C)CC3)OC(N)=C(C#N)C1c1ccccc1 (centres undefined),i,/,/,i,i,/,/,/
